Measurements as given in ChEMBL document CHEMBL1641460, “Potent and selective thiophene urea-templated inhibitors of S6K” (Bioorg Med Chem Lett, 2011).
pIC50: −log10 of the molar value.

Columns and labels:
[1] = target: Serine/threonine-protein kinase PAK 4 (Homo sapiens) (UniProt O96013); experiment: Inhibition of PAK4 at 1 uM
[2] = target: Epidermal growth factor receptor (Homo sapiens) (UniProt P00533); experiment: Inhibition of EGFR at 1 uM
[3] = target: Serine/threonine-protein kinase Chk2 (Homo sapiens) (UniProt O96017); experiment: Inhibition of CHEK2 at 1 uM
[4] = target: Tyrosine-protein kinase BTK (Homo sapiens) (UniProt Q06187); experiment: Inhibition of BTK at 10 uM
[5] = target: Myosin light chain kinase 2, skeletal/cardiac muscle (Homo sapiens) (UniProt Q9H1R3); experiment: Inhibition of MYLK2 at 1 uM
[6] = target: Mitogen-activated protein kinase 14 (Homo sapiens) (UniProt Q16539); experiment: Inhibition of MAPK14 at 1 uM
[7] = target: Casein kinase I isoform delta (Homo sapiens) (UniProt P48730); experiment: Inhibition of CSNK1D at 10 uM
[8] = target: Vascular endothelial growth factor receptor 2 (Homo sapiens) (UniProt P35968); experiment: Inhibition of KDR at 10 uM
[9] = target: Mitogen-activated protein kinase 14 (Homo sapiens) (UniProt Q16539); experiment: Inhibition of MAPK14 at 10 uM
[10] = target: cAMP-dependent protein kinase catalytic subunit alpha (Homo sapiens) (UniProt P17612); experiment: Inhibition of PRKACA at 10 uM
[11] = target: Casein kinase II subunit alpha (Homo sapiens) (UniProt P68400); experiment: Inhibition of CSNK2A1 at 10 uM
[12] = target: Fibroblast growth factor receptor 1 (Homo sapiens) (UniProt P11362); experiment: Inhibition of FGFR1 at 1 uM
Fibroblast growth factor receptor 1 (Homo sapiens), sequence (P11362 22-822 limits assumed): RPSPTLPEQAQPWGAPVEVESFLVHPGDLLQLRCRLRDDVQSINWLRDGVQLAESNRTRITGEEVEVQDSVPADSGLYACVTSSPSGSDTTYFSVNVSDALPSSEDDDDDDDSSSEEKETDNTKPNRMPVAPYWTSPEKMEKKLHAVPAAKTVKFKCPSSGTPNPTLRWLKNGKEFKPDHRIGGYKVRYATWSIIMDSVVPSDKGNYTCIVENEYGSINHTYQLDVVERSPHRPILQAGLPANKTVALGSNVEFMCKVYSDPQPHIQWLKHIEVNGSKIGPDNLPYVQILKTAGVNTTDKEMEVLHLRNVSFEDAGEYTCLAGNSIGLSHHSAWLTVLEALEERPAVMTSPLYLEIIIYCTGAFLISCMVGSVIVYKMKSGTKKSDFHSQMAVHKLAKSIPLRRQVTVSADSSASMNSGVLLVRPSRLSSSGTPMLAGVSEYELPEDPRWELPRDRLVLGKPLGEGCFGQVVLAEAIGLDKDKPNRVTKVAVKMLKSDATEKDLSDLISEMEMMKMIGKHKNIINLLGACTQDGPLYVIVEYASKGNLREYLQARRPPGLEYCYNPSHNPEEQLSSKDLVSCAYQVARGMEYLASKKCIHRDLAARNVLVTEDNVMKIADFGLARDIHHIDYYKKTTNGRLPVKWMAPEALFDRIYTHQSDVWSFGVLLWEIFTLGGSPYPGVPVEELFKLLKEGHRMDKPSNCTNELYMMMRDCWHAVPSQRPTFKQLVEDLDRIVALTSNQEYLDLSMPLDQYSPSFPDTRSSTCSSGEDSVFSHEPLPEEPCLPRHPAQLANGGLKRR

[13] = target: Dual specificity protein kinase CLK1 (Homo sapiens) (UniProt P49759); experiment: Inhibition of CLK1 at 10 uM
[14] = target: CYP2D6 (Homo sapiens, UniProt P10635); experiment: Inhibition of CYP2D6 at 3 uM by LC/MS/MS analysis; format: ADME
[15] = target: Serine/threonine-protein kinase PAK 4 (Homo sapiens) (UniProt O96013); experiment: Inhibition of PAK4 at 10 uM
[16] = target: Tyrosine-protein kinase ABL1 (Homo sapiens) (UniProt P00519); experiment: Inhibition of ABL1 at 1 uM
[17] = target: Tyrosine-protein kinase JAK3 (Homo sapiens) (UniProt P52333); experiment: Inhibition of JAK3 at 1 uM
Tyrosine-protein kinase JAK3 (Homo sapiens), sequence (P52333 whole entry, looked up): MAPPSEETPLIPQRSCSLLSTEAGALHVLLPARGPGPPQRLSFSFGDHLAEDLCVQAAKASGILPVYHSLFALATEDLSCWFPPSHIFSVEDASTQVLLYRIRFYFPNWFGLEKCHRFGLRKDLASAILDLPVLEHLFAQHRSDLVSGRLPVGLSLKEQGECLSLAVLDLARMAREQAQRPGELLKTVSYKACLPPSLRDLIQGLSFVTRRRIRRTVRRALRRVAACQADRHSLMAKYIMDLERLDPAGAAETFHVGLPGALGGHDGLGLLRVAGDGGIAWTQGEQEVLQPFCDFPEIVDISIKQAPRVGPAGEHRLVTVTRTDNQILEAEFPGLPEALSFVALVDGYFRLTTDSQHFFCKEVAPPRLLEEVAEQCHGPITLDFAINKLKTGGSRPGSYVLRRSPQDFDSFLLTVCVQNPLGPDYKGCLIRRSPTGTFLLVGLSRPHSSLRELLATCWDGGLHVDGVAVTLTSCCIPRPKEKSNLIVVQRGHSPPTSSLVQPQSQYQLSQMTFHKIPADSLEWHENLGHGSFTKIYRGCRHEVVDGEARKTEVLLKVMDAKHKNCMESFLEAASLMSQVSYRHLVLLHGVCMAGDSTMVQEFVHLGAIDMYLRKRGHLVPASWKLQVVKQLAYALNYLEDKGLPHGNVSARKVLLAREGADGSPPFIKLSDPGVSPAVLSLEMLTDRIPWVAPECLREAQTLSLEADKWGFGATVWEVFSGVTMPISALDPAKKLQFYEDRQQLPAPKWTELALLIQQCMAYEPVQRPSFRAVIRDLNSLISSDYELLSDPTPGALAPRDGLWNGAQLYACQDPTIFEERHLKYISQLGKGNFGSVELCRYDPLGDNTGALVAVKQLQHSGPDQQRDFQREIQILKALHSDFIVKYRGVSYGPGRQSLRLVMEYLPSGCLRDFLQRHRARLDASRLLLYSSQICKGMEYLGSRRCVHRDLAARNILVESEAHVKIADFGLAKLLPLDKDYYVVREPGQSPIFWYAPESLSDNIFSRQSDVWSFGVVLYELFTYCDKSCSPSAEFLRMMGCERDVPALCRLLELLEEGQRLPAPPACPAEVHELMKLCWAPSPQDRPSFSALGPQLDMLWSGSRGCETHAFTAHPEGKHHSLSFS

[18] = Half life in human liver microsomes at 1 uM by LC/MS/MS analysis; format: ADME, Microsome
Procedure, shortened: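 Test compound incubated with human liver microsomes to measure Phase I metabolic stability. Remaining compound quantified by LC/MS/MS, and stability reported as half-life (T1/2) in minutes.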

[19] = target: Tyrosine-protein kinase JAK3 (Homo sapiens) (UniProt P52333); experiment: Inhibition of JAK3 at 10 uM
[20] = target: Rho-associated protein kinase 1 (Homo sapiens) (UniProt Q13464); experiment: Inhibition of ROCK1 at 1 uM
[21] = target: Glycogen synthase kinase-3 beta (Homo sapiens) (UniProt P49841); experiment: Inhibition of GSK3b at 10 uM
[22] = target: Insulin receptor (Homo sapiens) (UniProt P06213); experiment: Inhibition of INSR at 10 uM
[23] = target: Serine/threonine-protein kinase 3 (Homo sapiens) (UniProt Q13188); experiment: Inhibition of STK3 at 1 uM
[24] = target: Tyrosine-protein kinase BTK (Homo sapiens) (UniProt Q06187); experiment: Inhibition of BTK at 1 uM
[25] = target: Epidermal growth factor receptor (Homo sapiens) (UniProt P00533); experiment: Inhibition of EGFR at 10 uM
[26] = target: Inhibitor of nuclear factor kappa-B kinase subunit epsilon (Homo sapiens) (UniProt Q14164); experiment: Inhibition of IKBKE at 1 uM
Inhibitor of nuclear factor kappa-B kinase subunit epsilon (Homo sapiens), sequence (Q14164 whole entry): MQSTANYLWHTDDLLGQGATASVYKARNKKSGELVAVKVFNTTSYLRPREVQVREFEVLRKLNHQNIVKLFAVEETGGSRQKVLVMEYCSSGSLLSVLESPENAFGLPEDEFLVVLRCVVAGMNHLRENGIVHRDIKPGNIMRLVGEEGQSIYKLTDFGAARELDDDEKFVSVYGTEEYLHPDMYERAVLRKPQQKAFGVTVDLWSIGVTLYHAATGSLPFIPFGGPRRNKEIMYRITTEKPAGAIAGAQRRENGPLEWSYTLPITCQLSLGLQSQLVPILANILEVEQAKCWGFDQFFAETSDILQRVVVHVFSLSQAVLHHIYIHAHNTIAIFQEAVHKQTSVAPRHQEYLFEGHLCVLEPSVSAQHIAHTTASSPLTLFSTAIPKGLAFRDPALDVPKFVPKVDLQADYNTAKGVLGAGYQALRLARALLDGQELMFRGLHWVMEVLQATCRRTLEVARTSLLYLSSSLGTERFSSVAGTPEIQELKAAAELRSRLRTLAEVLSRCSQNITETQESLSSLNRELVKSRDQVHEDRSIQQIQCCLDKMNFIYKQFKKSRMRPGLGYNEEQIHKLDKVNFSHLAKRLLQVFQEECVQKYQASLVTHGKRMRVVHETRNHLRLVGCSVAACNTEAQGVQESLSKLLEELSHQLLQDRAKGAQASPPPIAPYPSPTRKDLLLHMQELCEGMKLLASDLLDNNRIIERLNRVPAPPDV

[27] = target: Fibroblast growth factor receptor 1 (Homo sapiens) (UniProt P11362); experiment: Inhibition of FGFR1 at 10 uM
[28] = target: MAP kinase-activated protein kinase 2 (Homo sapiens) (UniProt P49137); experiment: Inhibition of MAPKAPK2 at 1 uM
[29] = target: Tyrosine-protein kinase Lck (Homo sapiens) (UniProt P06239); experiment: Inhibition of LCK at 1 uM
[30] = target: Serine/threonine-protein kinase pim-2 (Homo sapiens) (UniProt Q9P1W9); experiment: Inhibition of PIM2 at 10 uM
[31] = target: Serine/threonine-protein kinase Chk1 (Homo sapiens) (UniProt O14757); experiment: Inhibition of CHEK1 at 1 uM
[32] = target: Ribosomal protein S6 kinase beta-1 (Homo sapiens, UniProt P23443); experiment: Inhibition of S6K1
[33] = target: Mitogen-activated protein kinase kinase kinase 9 (Homo sapiens) (UniProt P80192); experiment: Inhibition of MAP3K9 at 10 uM
[34] = target: Serine/threonine-protein kinase pim-2 (Homo sapiens) (UniProt Q9P1W9); experiment: Inhibition of PIM2 at 1 uM
[35] = target: Cyclin-dependent kinase 2 (Homo sapiens) (UniProt P24941); experiment: Inhibition of CDK2 at 10 uM
[36] = target: Hepatocyte growth factor receptor (Homo sapiens) (UniProt P08581); experiment: Inhibition of MET at 10 uM
[37] = target: Inhibitor of nuclear factor kappa-B kinase subunit beta (Homo sapiens) (UniProt O14920); experiment: Inhibition of IKBKB at 10 uM
[38] = target: Calcium/calmodulin-dependent protein kinase type 1 (Homo sapiens) (UniProt Q14012); experiment: Inhibition of CAMK1 at 1 uM
[39] = target: Cyclin-dependent kinase 6 (Homo sapiens) (UniProt Q00534); experiment: Inhibition of CDK6 at 10 uM
[40] = target: Serine/threonine-protein kinase TAO3 (Homo sapiens) (UniProt Q9H2K8); experiment: Inhibition of TAOK3 at 10 uM
[41] = target: Inhibitor of nuclear factor kappa-B kinase subunit epsilon (Homo sapiens) (UniProt Q14164); experiment: Inhibition of IKBKE at 10 uM
[42] = target: 3-phosphoinositide-dependent protein kinase 1 (Homo sapiens) (UniProt O15530); experiment: Inhibition of PDPK1 at 10 uM
3-phosphoinositide-dependent protein kinase 1 (Homo sapiens), sequence (O15530 whole entry): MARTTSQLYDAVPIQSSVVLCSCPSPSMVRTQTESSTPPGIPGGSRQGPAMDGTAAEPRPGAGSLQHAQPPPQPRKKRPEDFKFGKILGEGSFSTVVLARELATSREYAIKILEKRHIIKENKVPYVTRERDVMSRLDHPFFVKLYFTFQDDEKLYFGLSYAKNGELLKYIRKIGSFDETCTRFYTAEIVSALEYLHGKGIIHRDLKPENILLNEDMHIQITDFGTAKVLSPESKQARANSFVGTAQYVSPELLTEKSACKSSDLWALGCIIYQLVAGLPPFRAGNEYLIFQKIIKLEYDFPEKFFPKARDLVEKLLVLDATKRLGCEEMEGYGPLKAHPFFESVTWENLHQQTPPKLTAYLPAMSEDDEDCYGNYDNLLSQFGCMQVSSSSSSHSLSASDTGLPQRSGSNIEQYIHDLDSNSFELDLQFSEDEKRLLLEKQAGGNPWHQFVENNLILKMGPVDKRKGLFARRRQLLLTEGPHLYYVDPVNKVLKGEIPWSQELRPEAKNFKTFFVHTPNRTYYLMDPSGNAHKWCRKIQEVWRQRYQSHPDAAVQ

[43] = target: Serine/threonine-protein kinase Chk2 (Homo sapiens) (UniProt O96017); experiment: Inhibition of CHEK2 at 10 uM
[44] = target: Inhibitor of nuclear factor kappa-B kinase subunit beta (Homo sapiens) (UniProt O14920); experiment: Inhibition of IKBKB at 1 uM
[45] = target: Serine/threonine-protein kinase MARK1 (Homo sapiens) (UniProt Q9P0L2); experiment: Inhibition of MARK1 at 10 uM
[46] = target: Serine/threonine-protein kinase Nek2 (Homo sapiens) (UniProt P51955); experiment: Inhibition of NEK2 at 1 uM
[47] = target: 3-phosphoinositide-dependent protein kinase 1 (Homo sapiens) (UniProt O15530); experiment: Inhibition of PDPK1 at 1 uM
[48] = target: High affinity nerve growth factor receptor (Homo sapiens) (UniProt P04629); experiment: Inhibition of NTRK1 at 10 uM

Serine/threonine-protein kinase PAK 4 (Homo sapiens), sequence (O96013 whole entry, looked up): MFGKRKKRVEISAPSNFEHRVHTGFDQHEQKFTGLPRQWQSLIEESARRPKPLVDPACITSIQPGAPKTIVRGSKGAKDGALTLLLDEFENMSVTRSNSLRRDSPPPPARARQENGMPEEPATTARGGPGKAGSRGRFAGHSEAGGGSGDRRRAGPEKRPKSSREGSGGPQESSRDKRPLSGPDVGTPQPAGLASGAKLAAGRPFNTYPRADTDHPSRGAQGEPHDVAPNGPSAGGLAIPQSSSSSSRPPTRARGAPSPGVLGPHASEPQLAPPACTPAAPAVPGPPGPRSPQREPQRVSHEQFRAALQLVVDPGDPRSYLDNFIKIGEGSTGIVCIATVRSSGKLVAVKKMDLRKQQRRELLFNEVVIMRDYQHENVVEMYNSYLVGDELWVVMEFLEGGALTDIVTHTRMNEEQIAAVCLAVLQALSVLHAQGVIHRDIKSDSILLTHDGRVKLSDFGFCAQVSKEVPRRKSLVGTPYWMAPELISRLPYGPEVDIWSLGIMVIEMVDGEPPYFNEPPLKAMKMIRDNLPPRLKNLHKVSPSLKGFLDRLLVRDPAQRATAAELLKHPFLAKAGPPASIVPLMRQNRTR
Epidermal growth factor receptor (Homo sapiens), sequence (P00533 whole entry): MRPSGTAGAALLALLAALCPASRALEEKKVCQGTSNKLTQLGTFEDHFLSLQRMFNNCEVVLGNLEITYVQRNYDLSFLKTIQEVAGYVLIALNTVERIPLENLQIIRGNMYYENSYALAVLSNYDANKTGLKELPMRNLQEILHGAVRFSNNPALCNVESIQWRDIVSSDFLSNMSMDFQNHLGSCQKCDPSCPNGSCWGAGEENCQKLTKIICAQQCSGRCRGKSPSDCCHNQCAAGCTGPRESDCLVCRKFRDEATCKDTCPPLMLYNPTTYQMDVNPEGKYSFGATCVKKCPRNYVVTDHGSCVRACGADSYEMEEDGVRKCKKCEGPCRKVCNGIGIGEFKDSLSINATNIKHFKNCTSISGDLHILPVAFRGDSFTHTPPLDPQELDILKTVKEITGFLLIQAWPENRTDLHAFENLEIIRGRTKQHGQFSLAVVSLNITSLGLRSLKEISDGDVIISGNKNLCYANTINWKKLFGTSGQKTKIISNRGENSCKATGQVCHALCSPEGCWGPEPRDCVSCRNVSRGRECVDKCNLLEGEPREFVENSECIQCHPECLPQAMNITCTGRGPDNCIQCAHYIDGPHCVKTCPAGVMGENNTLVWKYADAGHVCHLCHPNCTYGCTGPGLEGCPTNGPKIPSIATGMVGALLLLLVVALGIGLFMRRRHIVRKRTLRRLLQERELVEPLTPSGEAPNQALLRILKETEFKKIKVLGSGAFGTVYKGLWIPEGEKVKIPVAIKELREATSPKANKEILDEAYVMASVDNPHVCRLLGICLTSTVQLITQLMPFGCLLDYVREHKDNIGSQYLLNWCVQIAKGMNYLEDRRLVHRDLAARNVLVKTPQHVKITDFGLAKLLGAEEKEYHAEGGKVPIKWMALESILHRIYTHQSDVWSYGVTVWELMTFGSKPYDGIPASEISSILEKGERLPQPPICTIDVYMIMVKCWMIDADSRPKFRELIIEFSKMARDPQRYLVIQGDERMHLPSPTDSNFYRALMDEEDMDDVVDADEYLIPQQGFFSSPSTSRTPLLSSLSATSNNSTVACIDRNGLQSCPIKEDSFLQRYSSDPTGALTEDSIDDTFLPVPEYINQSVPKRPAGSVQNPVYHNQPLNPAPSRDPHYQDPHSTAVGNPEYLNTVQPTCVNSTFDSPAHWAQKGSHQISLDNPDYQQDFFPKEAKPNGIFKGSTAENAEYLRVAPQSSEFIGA

inhibition [1]: 0%
inhibition [2]: 10%
inhibition [3]: 20%
inhibition [4]: 0%
inhibition [5]: 10%
inhibition [6]: 10%
inhibition [7]: 20%
inhibition [8]: 0%
inhibition [9]: 10%
inhibition [10]: 10%
inhibition [11]: 30%
inhibition [12]: 0%
inhibition [13]: 10%
inhibition at 3 µM [14]: 0%
inhibition [15]: 0%
inhibition [16]: 0%
inhibition [17]: 40%
half-life at 1 µM [18]: > 2 h
inhibition [19]: 40%
inhibition [20]: 10%
inhibition [21]: 10%
inhibition [22]: 0%
inhibition [23]: 0%
inhibition [24]: 0%
inhibition [25]: 10%
inhibition [26]: 10%
inhibition [27]: 0%
inhibition [28]: 10%
inhibition [29]: 0%
inhibition [30]: 0%
inhibition [31]: 10%
pIC50 [32]: 7.28
inhibition [33]: 20%
inhibition [34]: 0%
inhibition [35]: 10%
inhibition [36]: 0%
inhibition [37]: 10%
inhibition [38]: 10%
inhibition [39]: 0%
inhibition [40]: 10%
inhibition [41]: 10%
inhibition [42]: 20%
inhibition [43]: 20%
inhibition [44]: 10%
inhibition [45]: 20%
inhibition [46]: 10%
inhibition [47]: 20%
inhibition [48]: 10%
SMILES: CC(C)(C)c1cc(C(=O)O)c(NC(=O)Nc2ccc3[nH]ncc3c2)s1
